hERG protect = compounds protecting human hERG from proarrhythmic drug block; Q12809; CHO-hERG, FluxOR thallium flux, dofetilide IC70 present; activation (rescue from dofetilide block), less the hit threshold, % at 10 µM; 0.51% of 310,000 active;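 active = activation above the mean of controls blocked by dofetilide plus 5 SD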;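 note: thallium influx through hERG after potassium depolarization seen as dye fluorescence rise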
Kir21 block = Kir2.1 (mouse) channel inhibition; P35561; HEK293-Kir2.1, FluxOR thallium flux fluorescence; stronger effect = lower value; B-score at 10 µM; 0.85% of 310,000 active; AID 1672;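 active = fluorescence ratio B-score at or below minus 3 SD of library scores, with starting-brightness B-score within 2 SD, cut at about -4.2 in these data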;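 note: channel flux triggered by added potassium and thallium sulfate stimulus; B-score of peak minus minimum fluorescence over baseline after thallium stimulus; more negative B-score means stronger Kir2.1 block with less thallium influx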
Target sequence (P35561 whole entry, looked up): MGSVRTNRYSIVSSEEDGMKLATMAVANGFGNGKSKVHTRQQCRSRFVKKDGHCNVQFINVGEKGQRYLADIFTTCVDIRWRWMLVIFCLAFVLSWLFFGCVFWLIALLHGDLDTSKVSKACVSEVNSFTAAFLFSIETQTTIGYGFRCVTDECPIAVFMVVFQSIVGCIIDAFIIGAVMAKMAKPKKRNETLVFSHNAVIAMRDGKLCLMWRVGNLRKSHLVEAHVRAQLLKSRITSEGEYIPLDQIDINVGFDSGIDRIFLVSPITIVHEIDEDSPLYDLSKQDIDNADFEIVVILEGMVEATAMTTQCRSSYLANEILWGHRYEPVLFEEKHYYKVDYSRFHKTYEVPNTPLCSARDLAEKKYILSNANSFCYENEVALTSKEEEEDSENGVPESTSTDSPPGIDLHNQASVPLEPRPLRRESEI
KCNK9 block = human KCNK9 channel inhibition; HEK293 KCNK9, FluxOR thallium flux fluorescence; stronger effect = lower value; B-score at 10 µM; 1.2% of 310,000 active; Q9NPC2; AID 488922;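 active = ratio B-score over 3 SD below the library mean, with starting fluorescence within 5 SD of its mean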;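 note: negative B-score means less thallium flux so channel inhibition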
KCNQ1 pot = human KCNQ1 channel potentiation or activation | 0.35% of 310,000 active | P51787 | B-score at 10 µM | CHO-K1 KCNQ1, thallium flux FluxOR fluorescence; stronger effect = higher value | AID 2648;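 active = fluorescence ratio B-score, a plate-corrected score, at least three library SD, with initial intensity B-score within 5 SD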
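System: Stable KCNQ1 CHO-K1 line | Incubation: 90 min dye loading and 20 min compound exposure, both at room temperature | Measure: Ratio B score | Medium: Assay buffer for compound exposure, DMSO matched across wells | Compound dosing: Single-concentration screen | Probe or stimulus: K+/Tl+ depolarizing stimulus | Measured by: Kinetic FluxOR fluorescence, 10 s baseline plus 110 s post-stimulus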
KCNQ1 inh = human KCNQ1 channel inhibition; P51787; CHO-K1 KCNQ1, FluxOR thallium flux fluorescence; stronger effect = higher value; B-score at 10 µM; 1.3% of 310,000 active; AID 2642;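 active = compounds whose thallium flux B-score, printed positive for inhibition, exceeds three library SD while starting fluorescence stays within three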;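 note: channel opened by potassium depolarization with thallium stimulus after 20 min compound exposure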
KCNK3 block = human KCNK3 channel inhibition, primary screen; O14649; CHO-KCNK3 thallium flux, FluxOR fluorescence; stronger effect = lower value; B-score at 10 µM; 0.84% of 340,000 active; AID 602410;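 active = B-score under library mean minus 4 SD, starting fluorescence ratio at most library mean plus 5 SD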;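 note: more negative B-score means stronger inhibition of thallium flux through KCNK3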
KCNK3 confirm = confirmation of human KCNK3 two-pore domain potassium channel inhibitors; shares compounds with KCNK3 block; CHO-KCNK3 thallium flux, FluxOR fluorescence; 0% buffer, 100% carvedilol maximal block; ratio percent of control, % at 10 µM; 99% of 2,400 active;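 active = ratio percent of control, averaged over triplicates, above buffer control mean plus 5 SD, cut at about 64% in these data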;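 note: ratio is the fluorescence rise from min to max over baseline after thallium stimulus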
KCNK3 noninduced = activity in cells without induced KCNK3 expression; 40% of 2,400 active; shares compounds with KCNK3 block; thallium flux ratio (lower = more inhibition) at 10 µM; AID 651747; non-induced KCNK3 parental cells, FluxOR thallium flux; stronger effect = lower value;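 active = thallium flux ratio, averaged over three wells, more than 5 SD below the buffer control mean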;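 note: host cells are CHO cells without KCNK3 induction; ratio is peak minus trough fluorescence over baseline then normalized to buffer controls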
The depositor's hits bear a star. An excerpt weighted towards active compounds, which were near 3.7% of everything screened.

How did N#CCC(=O)N/N=C/c1c(-c2ccccc2)n(-c2ccccc2)c2ccccc12 do in these assays?
hERG protect: -7; Kir21 block: -0.12; KCNK9 block: inactive; KCNQ1 pot: inactive; KCNQ1 inh: inactive; KCNK3 block: -9.6*; KCNK3 confirm: 97*; KCNK3 noninduced: inactive

What do the screens show for `Cn1nnnc1SCCNCc1cc(Cl)ccc1OCc1ccccc1`?
hERG protect: -7; Kir21 block: -2.1; KCNK9 block: inactive; KCNQ1 pot: inactive; KCNQ1 inh: inactive; KCNK3 block: inactive

How did CCCN(CCC)c1nc(C#N)nc(N(CCC)CCC)n1 do in these assays?
hERG protect: -19; Kir21 block: -0.91; KCNK9 block: inactive; KCNQ1 pot: inactive; KCNQ1 inh: inactive; KCNK3 block: -11*; KCNK3 confirm: 102*; KCNK3 noninduced: inactive

How did CC(C)(CNC(=O)c1ccc([N+](=O)[O-])c(Cl)c1)CNC(=O)c1ccc([N+](=O)[O-])c(Cl)c1 do in these assays?
hERG protect: -20; Kir21 block: -0.32; KCNK9 block: -7.9*; KCNQ1 pot: inactive; KCNQ1 inh: inactive; KCNK3 block: -9.8*; KCNK3 confirm: 131*; KCNK3 noninduced: 0.15*

What do the screens show for `COC(=O)CN1CCN(C(=O)c2ccco2)CC1`?
hERG protect: -3; Kir21 block: 0.02; KCNK9 block: inactive; KCNQ1 pot: inactive; KCNQ1 inh: inactive; KCNK3 block: inactive

Results for CCN(CC)S(=O)(=O)c1cc(NC(=S)NC(=O)C2CCCC2)ccc1C ?
KCNK3 block: -16*; KCNK3 confirm: 101*; KCNK3 noninduced: inactive

How did CC(CS(=O)(=O)c1ccccc1[N+](=O)[O-])N1CCOCC1 (stereo not given) do in these assays?
hERG protect: -3; Kir21 block: -1.5; KCNK9 block: inactive; KCNQ1 pot: inactive; KCNQ1 inh: inactive; KCNK3 block: -9.1*; KCNK3 confirm: 84*; KCNK3 noninduced: inactive

How did COc1cccc(O)c1CN1CCC(C(=O)Nc2ccc(-c3cccc(C)c3)cc2)CC1 do in these assays?
hERG protect: -22; Kir21 block: 0.73; KCNK9 block: inactive; KCNQ1 pot: inactive; KCNQ1 inh: 6*; KCNK3 block: -11*; KCNK3 confirm: 125*; KCNK3 noninduced: inactive

How did CC(C)N=C(NS(=O)(=O)c1ccccc1)C(Cl)(Cl)Cl do in these assays?
hERG protect: -5; Kir21 block: -1.1; KCNK9 block: inactive; KCNQ1 pot: inactive; KCNQ1 inh: inactive; KCNK3 block: inactive

What do the screens show for `C/C(=C\C(=O)c1ccc(Cl)cc1)NCc1ccc2c(c1)OCO2`?
hERG protect: -6; Kir21 block: -0.72; KCNK9 block: inactive; KCNQ1 pot: inactive; KCNQ1 inh: inactive; KCNK3 block: -9.8*; KCNK3 confirm: 84*; KCNK3 noninduced: 0.16*

How did CN(C)S(=O)(=O)c1cccc(NC(=O)COc2ccccc2C(=O)NCc2ccccc2)c1 do in these assays?
KCNK3 block: -12*; KCNK3 confirm: 119*; KCNK3 noninduced: 0.16*

What do the screens show for `COc1ccc(NC(=O)CSc2ccc3c(c2)OCCO3)cc1S(N)(=O)=O`?
KCNK3 block: inactive

What do the screens show for `CC(=O)c1cccc(S(=O)(=O)Nc2ccc3nc(C)sc3c2)c1`?
hERG protect: -14; Kir21 block: -0.08; KCNK9 block: inactive; KCNQ1 pot: inactive; KCNQ1 inh: inactive; KCNK3 block: inactive

How did O=[N+]([O-])c1c(Nc2ccc(O)cc2)cc(Cl)c2nonc12 do in these assays?
hERG protect: -30; Kir21 block: -6.5*; KCNK9 block: inactive; KCNQ1 pot: inactive; KCNQ1 inh: 9*; KCNK3 block: -11*; KCNK3 confirm: 164*; KCNK3 noninduced: 0.054*

How did CCOc1[nH]n(-c2ccccc2)c(=O)c1C=Nc1ccc(OC)cc1 do in these assays?
hERG protect: -10; Kir21 block: -1.4; KCNK9 block: inactive; KCNQ1 pot: inactive; KCNQ1 inh: inactive; KCNK3 block: inactive

How did CCOC(=O)c1c(/N=C/N(C)C)sc(/C=N/Nc2ccccc2)c1-c1ccc(Cl)cc1 do in these assays?
hERG protect: -8; Kir21 block: -0.71; KCNK9 block: inactive; KCNQ1 pot: inactive; KCNQ1 inh: inactive; KCNK3 block: inactive

Results for Cc1cc2oc(=O)cc(CN(C)Cc3cccc(F)c3)c2cc1Cl ?
hERG protect: -11; Kir21 block: -1.9; KCNK9 block: inactive; KCNQ1 pot: inactive; KCNQ1 inh: inactive; KCNK3 block: -11*; KCNK3 confirm: 100*; KCNK3 noninduced: inactive

What do the screens show for `COc1ccc(OC)c(C2NC(=O)N(C)C(C)=C2C(=O)OCc2ccccc2)c1` (stereo not given)?
hERG protect: -11; Kir21 block: 1.2; KCNK9 block: inactive; KCNQ1 pot: inactive; KCNQ1 inh: inactive; KCNK3 block: -9.3*; KCNK3 confirm: 141*; KCNK3 noninduced: 0.11*

Results for CCC(CO)Nc1nc2ccc(Cl)cc2c2ccccc12 (stereo not given) ?
hERG protect: -7; Kir21 block: 0.05; KCNK9 block: inactive; KCNQ1 pot: inactive; KCNQ1 inh: inactive; KCNK3 block: -9.2*; KCNK3 confirm: 98*; KCNK3 noninduced: inactive

Results for O=C(Nc1ccccn1)c1ccc(Cl)c(S(=O)(=O)N2CCOCC2)c1 ?
hERG protect: 4; Kir21 block: 0.23; KCNK9 block: inactive; KCNQ1 pot: inactive; KCNQ1 inh: inactive; KCNK3 block: inactive

Results for CCc1cc(C(=O)Nc2cc(S(=O)(=O)N(C)C)ccc2C)sc1C ?
hERG protect: -10; Kir21 block: 0.05; KCNK9 block: inactive; KCNQ1 pot: inactive; KCNQ1 inh: inactive; KCNK3 block: -9.3*; KCNK3 confirm: 90*; KCNK3 noninduced: inactive

Results for Oc1cccc(-c2nc3ccc4ccccc4c3c3c2CCC3)c1 ?
hERG protect: -11; Kir21 block: -0.08; KCNK9 block: inactive; KCNQ1 pot: inactive; KCNQ1 inh: inactive; KCNK3 block: -19*; KCNK3 confirm: 111*; KCNK3 noninduced: 0.15*

Results for CCOc1ccc(C(=O)Nc2nnc(NC(=S)Nc3ccccc3)s2)cc1 ?
hERG protect: -18; Kir21 block: 0.34; KCNK9 block: inactive; KCNQ1 pot: inactive; KCNQ1 inh: inactive; KCNK3 block: inactive

Results for COc1ccc(NS(=O)(=O)c2ccc(O)c(C(=O)OCC(=O)NC(C)C3CC4CCC3C4)c2)cc1 (stereo not given) ?
hERG protect: -9; Kir21 block: 0.01; KCNK9 block: inactive; KCNQ1 pot: inactive; KCNQ1 inh: inactive; KCNK3 block: inactive
